# MC4R barr agon – MC4R agonists recruiting beta-arrestin, primary screen, cell-based, luminescence, agonist arm of biased-ligand search | AID 540308, 2011 | activation, % at 8.9 µM | 0.98% of 360,000 active | Melanocortin receptor 4 (Homo sapiens), P32245 | U2OS MC4R beta-arrestin complementation; percent of melanotan II response, DMSO zero;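 active = activation above a per-plate cutoff, the mean activation of sample wells on that plate plus 3 SD, cut at about 8% in these data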
# Target sequence (P32245 whole entry, looked up): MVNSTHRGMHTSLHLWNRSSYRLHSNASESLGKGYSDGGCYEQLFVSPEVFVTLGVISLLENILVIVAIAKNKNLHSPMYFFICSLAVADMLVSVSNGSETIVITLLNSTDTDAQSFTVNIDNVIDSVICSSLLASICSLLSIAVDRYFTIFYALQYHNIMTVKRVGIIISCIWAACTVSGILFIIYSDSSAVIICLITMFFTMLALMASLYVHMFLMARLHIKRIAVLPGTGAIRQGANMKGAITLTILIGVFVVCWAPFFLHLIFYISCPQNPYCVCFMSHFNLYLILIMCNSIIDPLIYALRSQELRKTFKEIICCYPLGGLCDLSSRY
# B2AR ag – beta2AR agonists driving receptor internalization, primary screen, cell-based, FAP fluorogen, flow cytometry. Beta-2 adrenergic receptor (Homo sapiens), P07550. Am2.2-beta2AR cells. response, % (concentration not given with the values). 0.43% of 340,000 active. AID 504454, 2011;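 active = response above a set limit, near 3 SD of response in nonfluorescent compounds, cut at about 42% in these data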
# TAAR1 ag – human TAAR1 agonists, primary screen, Fluo-8 calcium fluorescence, CHO RD-HGA16 cells; AID 624467, 2012; 0.99% of 360,000 active; activation, % at 3 µM; vehicle wells 0%, saturating PEA agonist 100%;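 active = activation above the mean activation of all test compounds in the run plus 3 SD, cut at about 38% in these data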
# Target sequence (Q96RJ0 whole entry, looked up): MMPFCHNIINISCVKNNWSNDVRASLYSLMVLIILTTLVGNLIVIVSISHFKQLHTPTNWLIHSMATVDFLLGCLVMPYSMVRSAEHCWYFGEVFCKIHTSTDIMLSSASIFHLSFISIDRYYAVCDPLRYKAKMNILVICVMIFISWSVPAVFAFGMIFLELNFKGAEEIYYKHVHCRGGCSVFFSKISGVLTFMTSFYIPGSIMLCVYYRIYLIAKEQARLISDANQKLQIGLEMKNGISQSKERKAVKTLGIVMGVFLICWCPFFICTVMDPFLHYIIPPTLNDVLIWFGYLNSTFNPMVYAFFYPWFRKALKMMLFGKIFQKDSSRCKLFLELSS
#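 Test system: RD-HGA16 (CHO) cells co-expressing Gα16 and hTAAR1; dosing: one-point dosing at 3 µM (nominal); timing: 17-24 h seeding, 75 min 37 °C dye, 30 min RT; signal: kinetic Fluo-8 calcium fluorescence; read-out basis: % activation relative to PEA EC100 response; controls: DMSO and PEA EC100; replicates: n 1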
# MC4R antag cAMP – MC4R antagonists of cAMP signaling, primary screen, cell-based, TR-FRET, antagonist arm of biased-ligand search. Melanocortin receptor 4 (Homo sapiens), P32245. MC4R-expressing cells, MTII-stimulated cAMP, LANCE TR-FRET. inhibition, % at 6.5 µM. 0.48% of 360,000 active;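 active = inhibition above its plate's cutoff, the mean of tested wells on that plate plus 3 SD, cut at about 29% in these data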
#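 System: U2OS cells stably expressing human melanocortin 4 receptor (MC4R). Reagent: Melanotan II challenge after compound preincubation. Doses: 6.5 µM. Times: 30-min compound, 1-h challenge, 1-h detection, room temperature. Measured by: TR-FRET with Eu-cAMP and labeled anti-cAMP, 671 nm. Replicates: singlicate.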
# m5-HT2A agonist – mouse Htr2a agonists via beta-arrestin recruitment, primary screen, cell-based, luminescence | AID 624169, 2012 | activation, % at 7.6 µM | 0.66% of 360,000 active | CHO-K1 mHTR2A beta-arrestin complementation; percent of 30 µM serotonin response | 5-hydroxytryptamine receptor 2A (Mus musculus), P35363;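 active = activation above a run cutoff, the mean activation of all tested compounds plus 3 SD, cut at about 14% in these data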
# TAAR1 antagonist – human TAAR1 antagonists, primary screen, Fluo-8 calcium fluorescence, CHO RD-HGA16 cells; Trace amine-associated receptor 1 (Homo sapiens), Q96RJ0; antagonist; inhibition, % at 3 µM; 1.5% of 360,000 active; AID 624466, 2012;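 active = inhibition above a per-plate cutoff, the mean inhibition of test compounds on that plate plus 3 SD, cut at about 49% in these data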
#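 System: CHO RD-HGA16 cells bearing hTAAR1. Reagent: EC80 β-phenethylamine stimulus. Schedule: seeding 17-24 h prior, 75-min 37 °C, 30-min RT dye loading. Signal: Fluo-8 intracellular calcium dye fluorescence, real-time kinetic reads. Read-out: % inhibition from peak post-agonist over basal fluorescence ratio. Benchmarks: vehicle wells and EC80 agonist wells. Replicates: n of 1.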
# Hits are given with their value; n = inactive; x = no result shown; ! = repeats disagree. An excerpt weighted towards active compounds, which were near 4.3% of everything screened.
SMILES,MC4R barr agon,B2AR ag,TAAR1 ag,MC4R antag cAMP,m5-HT2A agonist,TAAR1 antagonist
Cc1cccc(NC(=O)Nc2cccc(C#N)c2)n1,8.2,n,n,n,n,n
Nc1nonc1-n1nnc(C(=O)N/N=C/c2cc(Br)cs2)c1-c1ccccc1,n,n,40.7,n,n,n
O=C(COC(=O)/C=C/c1cccc(Cl)c1)NCCC1=CCCCC1,n,n,38.7,n,n,n
O=C(COc1ccccc1Br)Nc1ccccc1C(F)(F)F,9.4,n,n,n,n,n
Cc1cc(C)cc(NC(=O)COc2coc(CN3CCc4ccccc43)cc2=O)c1,9.2,n,n,n,n,n
Cc1nc2cc(NC(=O)c3ccco3)ccc2n1C,n,n,n,n,n,n
Cc1c(C(=O)N2CCN(Cc3ccc4c(c3)OCO4)CC2)sc2ncnc(N3CCN(c4ccccc4)CC3)c12,n,n,n,n,n,n
COc1cc(NC(=O)c2ccc(OC)c([N+](=O)[O-])c2)ccc1NC(=O)c1ccco1,n,n,n,n,n,n
Cc1c(C(=O)OCC(=O)NCCc2ccc(S(N)(=O)=O)cc2)oc2ccccc12,n,n,n,n,n,n
COc1cc(OC)cc(C(=O)Nc2ccc(NC(=O)c3ccco3)c(Cl)c2)c1,n,n,n,n,n,n
COc1ccccc1N1CCN(C(=O)c2cc3cc(F)ccc3[nH]2)CC1,n,n,n,n,n,n
O=C(NC(=S)NNC(=O)c1ccccc1O)c1cccc([N+](=O)[O-])c1,n,n,n,n,n,n
COC(=O)[C@]12CCCCC=C1N(CCc1ccc(OC)c(OC)c1)C(=O)[C@H](CC(=O)NCc1cccc(C(F)(F)F)c1)C2,x,x,n,x,n,49
Cc1nnc(NC(=O)Nc2cccc(Cl)c2)s1,n,n,43,n,n,n
O=C(Nc1cc(Cl)cc(Cl)c1)c1ccc(Cn2c(=O)[nH]c3ccsc3c2=O)cc1,20.4,n,x,n,n,x
CN(C)CCCNc1cc(C(C)(C)C)nc2c(-c3ccc(Cl)cc3)cnn12,8.3,n,n,n,n,n
COC(=O)C1=C(C)N(Cc2ccccc2C(F)(F)F)C(=NCc2ccc3c(c2)OCO3)NC1c1ccccc1C(F)(F)F (configuration not stated),x,x,n,x,x,n
O=C(Nc1ccc(S(=O)(=O)Nc2nccs2)cc1)c1nn(-c2ccccc2)ccc1=O,n,58,n,n,n,n
Cc1cc(NC(=O)Nc2ccccc2F)ccc1Br,8.7,n,n,n,n,66.3
COc1cc(NC(=O)c2ccc(S(=O)(=O)N(C)c3ccccc3)cc2)cc(OC)c1,n,n,n,n,n,51
O=S(=O)(Cc1ccc(Cl)cc1)Oc1ccc(Cl)cc1,n,n,n,n,n,55
Nc1sc2c(c1C(=O)c1ccccc1)CCCC2,n,n,n,n,n,n
Fc1ccc(Nc2nc(NCc3ccccc3)nc3ccsc23)cc1,n,x,n,n,n,n
O=C(Nc1cccc(-n2cnnn2)c1)c1ccc(C(F)(F)F)cc1,n,n,n,n,n,n
COc1ccc(N/C(=C\C(=O)c2ccccc2)c2ccccc2)cc1OC,x,x,n,x,x,n
SMILES,MC4R barr agon,B2AR ag,TAAR1 ag,MC4R antag cAMP,m5-HT2A agonist,TAAR1 antagonist
CCOC(=O)c1nnn(-c2nonc2N)c1CN1CCc2ccccc2C1,n,n,40,n,n,n
CCOC(=O)Cc1cc(-c2ccc(O)cc2)nc2ccc3ccccc3c12,8.4,n,n,n,n,n
COc1ccc(CN(CCC(c2ccc(F)cc2)C2CCOC(C)(C)C2)C(=O)c2ccco2)cc1 (configuration not stated),n,n,n,n,n,64
CC(=O)c1ccccc1OCCOc1ccccc1C(C)=O,n,n,n,n,n,n
COc1ccc(CSc2nc3ccccc3c(=O)[nH]2)cc1F,n,n,n,n,n,50
Cc1cccc(C)c1NC(=O)c1ccc(OCc2c(C)noc2C)cc1,n,n,n,n,n,n
CNC(=O)c1ccc(N(Cc2ccccc2C)S(C)(=O)=O)cc1,n,n,n,n,n,n
Cn1cccc1/C=N/n1c(-c2ccco2)n[nH]c1=S,n,n,n,n,n,n
CCNc1oc(COc2ccccc2F)nc1C#N,n,n,n,n,n,n
O=C(Nc1ccc(S(=O)(=O)C(F)F)cc1)c1cccc(S(=O)(=O)N2CCOCC2)c1,n,n,n,n,n,60
Cc1ccc(N/C(N)=N/c2nc(CSc3ccccn3)cc(=O)[nH]2)c(C)c1,n,n,n,n,n,n
c1ccc(CNc2nc(NCc3cccs3)nc3ccsc23)cc1,n,x,52,n,n,81
Cc1cc(OCC(=O)Nc2ccncc2)ccc1Cl,n,n,n,n,n,n
Cn1nc(C(=O)Nc2ccccc2Cl)cc1C(=O)Nc1ccccc1Cl,9.3,n,n,n,n,n
CCOc1cccc(-c2c(C(=O)N/N=C/c3ccc(C)o3)nnn2-c2nonc2N)c1,n,n,62.4,n,n,n
N#C/C(=C/c1cccc(O)c1)C(=O)NCc1ccc(Cl)cc1,n,n,n,n,n,n
C/C(=N/NC(=O)c1ccncc1)c1ccc(NC(=O)c2ccccc2)cc1,n,n,n,n,n,n
Cc1ccc(-n2c(SCC(=O)NCC3CCCO3)nc3c(c2=O)SCC3)cc1 (configuration not stated),n,n,n,n,n,n
CCN(CC)C(=O)C1=C(C)N(Cc2ccc(C(C)(C)C)cc2)C(=O)C(CC(=O)NCCCN(C)C)C1 (configuration not stated),n,x,n,n,n,n
COc1cc(C(=O)OCC(=O)NCCC2=CCCCC2)ccc1OCC(C)C,9.2,n,n,n,n,n
Cc1oc2c(c1C(=O)c1ccc(Cl)cc1)C(=O)C(=O)c1ccccc1-2,n,63.4,n,n,n,n
O=C(O)c1ccccc1OC(C(=O)Nc1cc(Cl)cc(Cl)c1)c1ccccc1 (configuration not stated),9.3,n,n,n,n,n
CC(=O)N1CCN(C(=O)c2cc(S(=O)(=O)Nc3ccc(S(C)(=O)=O)cc3)ccc2Cl)CC1,n,n,n,n,n,n
COC(=O)c1ccc(CN2C(=O)C(C)N(C(=O)c3c(F)cccc3F)c3ccccc32)cc1 (configuration not stated),n,n,42,n,n,83
